A short description of data set [1]: Half life of the compound at pH 7.5 at 25 degC by solution stability test. It is filed as physicochemical. The note with it: buffer.
Data set [2] is described as follows: Aqueous solubility of the compound at pH 6.5. It is filed as physicochemical.
Data set [3] can be described thus: Half life of the compound at pH 7.4 at 37 degC by solution stability test. It is filed as physicochemical. Particulars: buffer. In a few lines:
(§1)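 Chemical stability in aqueous solution at 37 °C, at pH 1.0 or pH 7.4. Half-life determined for each condition, in hours.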

A short description of data set [4]: Half life of the compound at pH 1 at 37 degC by solution stability test. It is filed as physicochemical. Particulars: buffer. In a few lines:
as §1

Data set [5] in a line: Aqueous solubility of the compound at pH 1. It is filed as physicochemical.
A short description of data set [6]: Tmax in rat at 100 mg/kg, po administered in 0.75% methocel vehicle as suspension. The note with it: in vivo. It is filed as ADME, organism-based. Also on record: dose 100 mg/kg, route oral. The method in brief: (§2)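 Oral dosing to rats as a methocel suspension. Prodrug given at 142 mpk (equivalent to 100 mpk of parent); parent given at 100 mpk. Parent drug measured in plasma over 24 h, giving Cmax, Tmax and AUC0–24h. The prodrug itself was also monitored in plasma.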

Data set [7] can be described thus: Cmax in rat at 100 mg/kg, po administered in 0.75% methocel vehicle as suspension. It is filed as ADME, organism-based. Also on record: dose 100 mg/kg, route oral. Particulars: in vivo. The method in brief:
as §2

Data set [8] in a line: Tmax in rat at 10 mg/kg, po administered with 1:1 PEG 300/water as vehicle. It is filed as ADME, organism-based. Also on record: dose 10 mg/kg, route oral. Particulars: in vivo. The method in brief: (§3)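 Oral dosing to rats as a solution in 1:1 PEG 300/water. Prodrug given at 14.2 mpk (equivalent to 10 mpk of parent); parent given at 10 mpk. Plasma levels of the parent drug measured over 24 h, giving Cmax, Tmax and AUC0–24h. The prodrug itself was also monitored in plasma.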

Data set [9] is described as follows: AUC (0 to 24 hrs) in rat at 100 mg/kg, po administered in 0.75% methocel vehicle as suspension. Also on record: time < 24 hr, dose 100 mg/kg, route oral. Particulars: plasma. It is filed as ADME, organism-based. The method in brief:
as §2

Data set [10] in a line: Cmax in rat at 10 mg/kg, po administered with 1:1 PEG 300/water as vehicle. It is filed as ADME, organism-based. Also on record: dose 10 mg/kg, route oral. The note with it: in vivo. The method in brief:
as §3

Data set [11] in a line: AUC (0 to 24 hrs) in rat at 10 mg/kg, po administered with 1:1 PEG 300/water as vehicle. The data set is classed as ADME, organism-based. Also on record: time < 24 hr, dose 10 mg/kg, route oral. The note with it: plasma. In a few lines:
as §3

In data set [12] the test system is Rattus norvegicus. Briefly: AUC (0 to 24 hrs) in rat assessed as parent compound BMS-582949 at 14.2 mg/kg, po administered in 1:1 PEG 300/water as vehicle. The data set is classed as ADME, organism-based, Plasma. Also on record: time < 24 hr, dose 14.2 mg/kg, route oral. Particulars: in vivo. The method in brief:
as §3

The subject of data set [13] is Rattus norvegicus. Kind of data set: Cmax in rat assessed as parent compound BMS-582949 at 14.2 mg/kg, po administered in 1:1 PEG 300/water as vehicle. Particulars: in vivo. The data set is classed as ADME, organism-based. Also on record: dose 14.2 mg/kg, route oral. In a few lines:
as §3

Data set [14] has as its system Rattus norvegicus. Kind of data set: Tmax in rat assessed as parent compound BMS-582949 at 14.2 mg/kg, po administered in 1:1 PEG 300/water as vehicle. The data set is classed as ADME, organism-based. Also on record: dose 14.2 mg/kg, route oral. Particulars: in vivo. In a few lines:
as §3

The nature of data set [15]: Aqueous solubility of the compound at pH 3.1. It is filed as physicochemical.
Data set [16] concerns Rattus norvegicus. Briefly: Tmax in rat assessed as parent compound BMS-582949 at 142 mg/kg, po administered in 0.75% methocel vehicle as suspension. The data set is classed as ADME, organism-based. Also on record: dose 142 mg/kg, route oral. The note with it: in vivo. In a few lines: as §2
Data set [17] in a line: Aqueous solubility of the compound at pH 4.6. The data set is classed as physicochemical.
Data set [18] relates to Rattus norvegicus. Briefly: Cmax in rat assessed as parent compound BMS-582949 at 142 mg/kg, po administered in 0.75% methocel vehicle as suspension. Particulars: in vivo. The data set is classed as ADME, organism-based. Also on record: dose 142 mg/kg, route oral. In a few lines:
as §2

Data set [19] concerns Rattus norvegicus. Kind of data set: AUC (0 to 24 hrs) in rat assessed as parent compound BMS-582949 at 142 mg/kg, po administered in 0.75% methocel vehicle as suspension. It is filed as ADME, organism-based, Plasma. Also noted: time < 24 hr, dose 142 mg/kg, route oral. The note with it: in vivo. In a few lines:
as §2

Usually half-life stands for how long it takes for the measured level to halve. Usually solubility stands for the concentration that dissolves in the medium under given conditions. One may read the Tmax as the time from dosing to the highest level. In general, Cmax refers to the highest concentration seen after dosing. What is called AUC(0-t) is the area under the concentration-time curve up to a stated or last time point. Read a high AUC(0-t) as more exposure. What is called AUC is concentration integrated over time.

Converted amounts (≈) assume the structure as drawn.

Consider `O=C(OCOP(=O)(O)O)OC1Cc2ccccc2C1`, for which the half-life in [1] was found to be 0.967 h.

Turning to `CCCNC(=O)c1cn2ncnc(Nc3cc(C(=O)N(C(=O)OCOC(=O)/C=C/C(=O)O)C4CC4)ccc3C)c2c1C`, the figures for the solubility in data set [2] and in data set [5] were 1570 µg/mL (≈ 2710 µM) and 166 µg/mL (≈ 287 µM), respectively. Further, the half-life in data set [3] is 21.8 h; in data set [4] it was 34.5 h.

On to `CCCN(C(=O)OCOC(=O)[C@H](C)N)C(=O)c1cn2ncnc(Nc3cc(C(=O)NC4CC4)ccc3C)c2c1C.Cl.Cl`, for which the half-life in data set [3] was < 0.25 h; in data set [4], 3.2 h.

`CCCN(C(=O)OCOP(=O)(O)O)C(=O)c1cn2ncnc(Nc3cc(C(=O)NC4CC4)ccc3C)c2c1C`: the half-life in [3] was < 0.25 h; in [4], 26.8 h.

On to `CCCNC(=O)c1cn2ncnc(N(C(=O)OCOC(=O)/C=C/C(=O)O)c3cc(C(=O)NC4CC4)ccc3C)c2c1C`, for which the solubility in data set [2] worked out at 1150 µg/mL (≈ 1990 µM); in [5] it was 8 µg/mL (≈ 13.8 µM). Moreover, the half-life in [3] is 14.6 h; in [4], 129 h.

As for `CCCNC(=O)c1cn2ncnc(N(C(=O)OCOP(=O)(O)O)c3cc(C(=O)NC4CC4)ccc3C)c2c1C`, the half-life was < 0.25 h in [3] and 8.5 h in [4].

Turning to `CCCNC(=O)c1cn2ncnc(Nc3cc(C(=O)N(C(=O)OCOP(=O)(O)O)C4CC4)ccc3C)c2c1C`, the half-life is < 0.25 h in data set [3] and 20.5 h in data set [4].

As to `CCCNC(=O)c1cn2ncnc(N(C(=O)OCOC(=O)[C@H](C)N)c3cc(C(=O)NC4CC4)ccc3C)c2c1C.Cl.Cl`, the half-life in data set [3] was < 0.25 h; in [4] it was 3.2 h.

On to `CCCNC(=O)c1cn2ncnc(Nc3cc(C(=O)NC4CC4)ccc3C)c2c1C` [BMS-582949], for which the time to peak (Tmax) in data set [6] worked out at 1.7 h; in data set [8], 1 h. Also, the figures for the Cmax in data set [7] and in data set [10] were 0.8 µM and 6.5 µM, respectively. Further, the AUC(0-t) at 24 h stood at 5.6 µM·h in data set [9] and 53.3 µM·h in data set [11].

As for `COc1ccc(CCNC(=O)OCOP(=O)(O)O)cc1OC`, in [1], the half-life is 1150 h.

In the case of `CCCN(C(=O)OCOC(=O)/C=C/C(=O)O)C(=O)c1cn2ncnc(Nc3cc(C(=O)NC4CC4)ccc3C)c2c1C`, the values for the exposure (AUC) with Rattus norvegicus [12] and in the data set on Rattus norvegicus [19] were 52 µM·h and 213.9 µM·h, respectively. In addition, the maximum concentration (Cmax) with Rattus norvegicus [13] was 4.6 µM; in the data set with Rattus norvegicus [18], 21.1 µM. The solubility in [2] came to 883 µg/mL (≈ 1530 µM); in data set [5], 1180 µg/mL (≈ 2040 µM); in data set [15], 105 µg/mL (≈ 181 µM); in data set [17] it was 367 µg/mL (≈ 634 µM). Also, the time of peak concentration (Tmax) worked out at 4 h in the data set on Rattus norvegicus [14] and 6 h in the data set with Rattus norvegicus [16]. Besides, the half-life in data set [3] was 38.5 h; in [4], 79.4 h.

Turning to `CCCNC(=O)c1cn2ncnc(Nc3cc(C(=O)N(C(=O)OCOC(=O)[C@H](C)N)C4CC4)ccc3C)c2c1C.Cl`, the results for the half-life in data set [3] and in data set [4] were < 0.25 h and 3 h, respectively.

Source of the values: ChEMBL document CHEMBL2384922, “Synthesis and evaluation of carbamoylmethylene linked prodrugs of BMS-582949, a clinical p38α inhibitor” (Bioorg Med Chem Lett, 2013).
